The list is not random: actives were taken first. Their share in the collection is about 12%.
Lmaj promast = inhibitors of Leishmania major promastigote growth; Leishmania major promastigotes, resazurin fluorescence viability; AID 1063; 200,000 compounds, 9% hits; inhibition, % at 10 µM;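 also: promastigotes grown with compound for 44 hours at 28 °C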
Arbovirus anti = blocks arbovirus infection. inhibition, % at 10 µM. 200,000 compounds, 0.37% hits. arbovirus infection cell-based antiviral screen; in the data active = inhibition above about 30%
Wee1 degr inh = inhibitors of human Wee1 degradation; P30291; reporter increase, % at 5 µM; AID 1321; 220,000 compounds, 1.2% hits; HeLa Luc-Wee1K328M stability, luciferase luminescence; 100% = proteasome inhibitor MG132 effect;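 active = activation above the mean of all tested compounds plus 3 SD, set per screening run, cut at about 8.8% in these data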;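 also: cells exposed to compound for 20 h before luminescence read; 0% = DMSO alone and 100% = MG132 at 30 µM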
Target sequence (P30291 whole entry K328M): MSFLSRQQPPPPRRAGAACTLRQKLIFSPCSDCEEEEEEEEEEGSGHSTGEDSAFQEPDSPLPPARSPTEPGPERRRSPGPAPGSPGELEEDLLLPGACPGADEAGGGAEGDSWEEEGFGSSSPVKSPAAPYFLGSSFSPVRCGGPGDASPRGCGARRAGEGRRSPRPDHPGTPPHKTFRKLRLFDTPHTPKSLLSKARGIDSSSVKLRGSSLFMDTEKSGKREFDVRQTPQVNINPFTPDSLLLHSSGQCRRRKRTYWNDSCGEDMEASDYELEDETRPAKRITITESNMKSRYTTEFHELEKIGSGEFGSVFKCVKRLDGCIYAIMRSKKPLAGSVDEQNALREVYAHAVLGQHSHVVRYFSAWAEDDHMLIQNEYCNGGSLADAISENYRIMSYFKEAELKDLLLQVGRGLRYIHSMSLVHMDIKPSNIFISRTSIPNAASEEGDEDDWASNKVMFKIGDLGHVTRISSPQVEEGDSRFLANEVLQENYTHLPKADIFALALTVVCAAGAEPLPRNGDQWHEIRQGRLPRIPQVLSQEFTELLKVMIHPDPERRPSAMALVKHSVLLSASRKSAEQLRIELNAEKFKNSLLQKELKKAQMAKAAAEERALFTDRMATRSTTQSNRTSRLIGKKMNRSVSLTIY
PKD1 kinase inh = inhibitors of human PKD1 kinase | PKD1 kinase fluorescence polarization assay | 200,000 compounds, 0.056% hits | Q15139 | AID 797 | inhibition, % (no concentration beside the values)
CHOP inhibitor = blocks CHOP induction under ER stress | CHO-K1 CHOP-promoter luciferase, tunicamycin-induced, 15-18 h | inhibition, % at 10 µM | 220,000 compounds, 3.8% hits | AID 2732;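 active = compounds that reduced the stress-induced luciferase reporter signal by more than about 70% of percent inhibition, limit read from the data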;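 also: 0% = tunicamycin plus vehicle and 100% = wells without tunicamycin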
Rad51 HR inh = blocks human Rad51 in homologous recombination; Q06609; hRad51 DNA strand exchange, fluorescence dequenching; inhibition, % at 10 µM; 200,000 compounds, 0.085% hits; AID 1385;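 active = inhibition above 40% at the single screening dose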;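 also: 0% = DMSO control wells and 100% = blanks with heterologous ssDNA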
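Read-out basis: percent inhibition relative to plate controls and blanks / Assay system: human Rad51 nucleoprotein filaments preassembled on unlabelled ssDNA / Timing: filaments 15 min 37 °C, then compound 30 min / Control set: per-plate controls and blanks / Technique: fluorescence dequenching at 485/520 nm / Compound: 10 µM final, single point / Also added: Fluorescein- and BHQ1-tagged 47-mer duplex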
Starred values were filed as active, the others as inactive; i = inactive; x = not tested or not shown. Rule as the data show it, unless noted: active = inhibition above about 50%; inactive = the rest.

SMILES | Lmaj promast | Arbovirus anti | Wee1 degr inh | PKD1 kinase inh | CHOP inhibitor | Rad51 HR inh
CC(OC(=O)CN(C)S(=O)(=O)c1ccc(Cl)cc1)C(=O)Nc1cccc(Cl)c1 (stereo not drawn) | 0 | -1 | 0 | 7 | 83* | 1
Cc1ccc(C2C3=C(CC(C)(C)CC3=O)Nc3onc(C)c32)cc1 (stereo not drawn) | 53* | -7 | 0 | -3 | 9 | -1
CCN(CC)c1ccc(/C=C(/C#N)c2nc3ccccc3[nH]2)c(OC(C)C)c1 | 98* | -20 | -3 | -3 | -3 | -308
Cc1ccc(/C=N/N2CCN(c3ccccc3)CC2)cc1 | -1 | -8 | -1 | -3 | -9 | 4
CCCC(c1nnnn1CC(=O)OCC)N(Cc1cc2c(C)cc(C)cc2[nH]c1=O)C1CCCC1 (stereo not drawn) | 55* | 6 | -3 | -4 | 19 | -1
COc1ccccc1/C=C/CN1CCCC(CCC(=O)NCc2ccccc2F)C1 (stereo not drawn) | 37 | 1 | -2 | -7 | 21 | 27
COc1ccc(N(CC(=O)Nc2cc(Cl)ccc2OC)S(=O)(=O)c2c(C)noc2C)cc1 | 32 | -9 | 4 | -1 | x | -9
COC(=O)c1cc2sccc2n1Cc1nc(-c2ccc(OC)cc2)oc1C | 100* | -7 | -2 | 0 | 44 | -6
Cc1cc2cc(C(c3nnnn3Cc3ccco3)N3CCc4ccccc43)c(=O)[nH]c2cc1C (stereo not drawn) | 20 | -3 | -2 | -2 | 86* | -14
CC1(C)C(=O)OC(c2ccccc2)C(C)(C)C1=O (stereo not drawn) | x | x | 0 | x | 10 | -5
CCN1/C(=C/c2cc[n+](CCCS(=O)(=O)[O-])c3ccccc23)Sc2ccccc21 | 100* | 3 | 3 | 1 | 0 | i
Cc1sc2c(c1C)CN(CCN1CCOCC1)CN2C(=O)c1ccccc1 | 0 | 5 | 5 | -5 | -1 | 12
Cc1c(CN(C)C)c2c(n1C)C(=O)c1ccc(Br)cc1-2 | 70* | -8 | 1 | 23 | 11 | -3
CC(=O)N1CCc2ccc(S(=O)(=O)N3CCc4ccccc43)cc21 | 12 | 1 | -2 | -11 | 36 | -10
CCOC(=O)c1c(C2COc3ccccc3O2)csc1N (stereo not drawn) | 11 | 2 | 0 | 3 | 84* | x
O=C(Nc1sc2c(c1C(=O)O)CCCCC2)c1cccs1 | 19 | 46* | 0 | 0 | 16 | 14
CCN(CC)S(=O)(=O)c1cccc(C(=O)N/N=C2\CC(=O)CC(C)(C)C2)c1 | 2 | 5 | 9.5* | 5 | 2 | x
O=C(CN1CCCC1)Nc1ccccc1Sc1ccc(Cl)cc1 | 17 | -13 | 0 | -2 | 64 | 0
CC1(C)N([O-])C(c2ccccc2)=C[N+](=O)C1(C)C | -3 | -2 | 9.3* | -8 | -20 | -1
CC(C)C(NC(=O)C(NC(=O)C1OC2OC(C)(C)OC2C2OC(C)(C)OC12)C(C)C)C(=O)O (stereo not drawn) | 1 | 4 | -4 | -2 | 8 | 10
C/C(=N\Nc1nc2ccccc2[nH]1)c1cc2ccccc2o1 | 68* | -30 | 1 | 4 | -17 | 1
O=C1/C(=C\c2cccnc2)SC(=S)N1C1CCS(=O)(=O)C1 (stereo not drawn) | 73* | 3 | 4 | -20 | 56 | -1
CC(C)C(C(=O)Nc1ccc2c(c1)OCCOCCOCCOCCO2)N1C(=O)c2ccccc2C1=O (stereo not drawn) | 0 | 3 | 4 | 0 | 23 | 5
CCOC(=O)c1cn2c3c(c(F)c(F)cc3c1=O)SC(N1CCOCC1)=N2 | 12 | x | 0 | -12 | x | x
CCOC(=O)C1(Cc2ccccc2)CCCN(CCCn2cccn2)C1 (stereo not drawn) | 91* | -2 | -1 | -3 | 6 | -1
SMILES | Lmaj promast | Arbovirus anti | Wee1 degr inh | PKD1 kinase inh | CHOP inhibitor | Rad51 HR inh
COC(=O)C1=C(C)NC2=C(C(=O)CCC2)C1c1ccc(-c2ccsc2C(=O)OC)o1 (stereo not drawn) | x | x | -2 | x | 9 | -4
CCN(Cc1ccccc1)C(=O)C1CCN(Cc2ccc(OC)c(OC)c2OC)CC1 | -9 | -8 | 1 | -12 | 7 | 6
Cc1cc(C)n(CCNC(=O)CC2C(=O)NCCN2CC2CCCCC2)n1 (stereo not drawn) | -7 | 2 | -1 | -5 | 0 | -3
O=C(COc1ncnc2c(Cl)cc(Cl)cc12)NCCC1=CCCCC1 | 100* | 0 | 2 | -5 | 33 | -14
COc1ccc(CN2CCN(c3ccccn3)CC2)c(OC)c1 | -6 | 1 | -2 | -3 | -3 | -34
COc1ccc(/C=C/C(=O)Nc2c(C(=O)O)[nH]c3ccccc23)cc1OC | x | x | -1 | x | 17 | x

Compound activity (PubChem BioAssay)
